Source: ChEMBL document CHEMBL1821557, “Novel aryloxy azolyl chalcones with potent activity against Mycobacterium tuberculosis H37Rv” (Eur J Med Chem, 2011)
Values after ≈ are worked out from the molar mass of the structure shown.

Assays:
[1] = system: Mycobacterium tuberculosis; assay: Antitubercular activity against Mycobacterium tuberculosis H37Rv after 4 weeks by agar proportion method; type: functional; conditions: 672 h
How it was run: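 Agar proportion method on Middlebrook 7H10 agar slants with OADC; compounds in DMSO added at 0.1 mL per 1.9 mL medium. Inoculum was H37Rv grown on L–J medium and suspended in saline with 0.05% Tween-80, ~10^5 bacilli per tube. Incubated 37 °C for 4 weeks; MIC is the lowest concentration with no visible growth.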

[2] = Cytotoxicity against mouse BMDM cells assessed as growth inhibition at 10 times MIC after 24 hrs by MTS assay; type: cell-based
How it was run: (§1)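 Vero cells or mouse bone-marrow-derived macrophages plated at 20,000 cells/well and allowed to adhere overnight (37 °C, 5% CO2). Compounds added at several concentrations for 24 h, then MTS for 2 h, with OD read at 490 nm. IC50 is the concentration giving 50% viability loss; a compound counts as toxic if IC50 ≤10× MIC.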

[3] = system: Mycobacterium tuberculosis; assay: Antitubercular activity against Mycobacterium tuberculosis H37Rv infected in Swiss mouse assessed as inhibition of viable bacterial counts in lungs at 25 mg/kg, po for 28 days measured on day 30 post infection; type: functional
How it was run: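 Outbred Swiss mice infected i.v. with H37Rv at 10^7 CFU/mouse, in groups of 6–8. Test compounds were given orally at 100 mg/kg daily for 28 days in peanut oil; isoniazid at 25 mg/kg for 28 days. On day 30, serial dilutions of lung homogenate were plated on 7H11 agar and colonies counted after 3–4 weeks at 37 °C. Result is % inhibition of lung CFU versus untreated controls.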

Vero = assay: (§2) Cytotoxicity against african green monkey Vero cells assessed as growth inhibition at 10 times MIC after 24 hrs by MTS assay; type: cell-based; conditions: chlorocebus sabaeus, vero, 24 h; how it was run: as §1
[4] = system: Mycobacterium tuberculosis; assay: Antitubercular activity against Mycobacterium tuberculosis H37Rv infected in Swiss mouse infected assessed as mean survival time of mouse at 25 mg/kg/day, po for 28 days measured on day 30 post infection; type: functional
How it was run: (§3)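 Outbred Swiss mice infected i.v. with H37Rv at 10^7 CFU/mouse, in groups of 6–8. Daily oral dosing for 28 days: test compounds at 100 mg/kg in peanut oil, or isoniazid at 25 mg/kg. Percent survivors and mean survival time were recorded on day 30 and day 40.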

Mus musculus = assay: Antitubercular activity against Mycobacterium tuberculosis H37Rv infected in Swiss mouse infected assessed as mouse survival at 25 mg/kg/day, po for 28 days measured on day 30 post infection; type: functional; how it was run: as §3
[5] = system: Mycobacterium tuberculosis; assay: Antitubercular activity against Mycobacterium tuberculosis H37Rv infected in Swiss mouse infected assessed as mouse survival at 25 mg/kg/day, po for 28 days measured on day 40 post infection; type: functional; how it was run: as §3
[6] = system: Mycobacterium tuberculosis; assay: Ex-vivo antitubercular activity against Mycobacterium tuberculosis H37Rv infected in mouse BMDM cells assessed as reduction in intracellular bacterial level after 4 days at 5 times MIC; type: functional; design: scale not given: the % may be the effect or the level left
[7] = as §2; type: cell-based; conditions: chlorocebus sabaeus, Vero cells; read-out: GI; how it was run: as §1
[8] = system: Mycobacterium tuberculosis; assay: Antitubercular activity against Mycobacterium tuberculosis H37Rv infected in Swiss mouse infected assessed as mean survival time of mouse at 100 mg/kg/day, po for 28 days measured on day 30 post infection; type: functional; how it was run: as §3
[9] = system: Mycobacterium tuberculosis; assay: Antitubercular activity against Mycobacterium tuberculosis H37Rv infected in Swiss mouse infected assessed as mouse survival at 100 mg/kg/day, po for 28 days measured on day 40 post infection; type: functional; how it was run: as §3
[10] = system: Mycobacterium tuberculosis; assay: Antitubercular activity against Mycobacterium tuberculosis H37Rv infected in Swiss mouse assessed as inhibition of viable bacterial counts in lungs at 100 mg/kg, po for 28 days measured on day 30 post infection; type: functional
[11] = system: Mycobacterium tuberculosis; assay: Antitubercular activity against Mycobacterium tuberculosis H37Rv infected in Swiss mouse infected assessed as mouse survival at 100 mg/kg/day, po for 28 days measured on day 30 post infection; type: functional; how it was run: as §3
[12] = system: Mycobacterium tuberculosis; assay: Antitubercular activity against Mycobacterium tuberculosis H37Rv infected in Swiss mouse infected assessed as mean survival time of mouse survival at 100 mg/kg/day, po for 28 days measured on day 40 post infection; type: functional; how it was run: as §3

SMILES: O=C(/C=C/c1ccc(OCc2cccc(Cl)c2)cc1)c1ccc(-n2cncn2)cc1
- MIC [1]: 12.5 µg/mL (≈ 30.1 µM)

SMILES: O=C(/C=C/c1ccc(-n2ccnc2)cc1)c1ccc(OCc2cccc(Cl)c2)cc1
- MIC [1]: 6.25 µg/mL (≈ 15.1 µM)

SMILES: O=C(/C=C/c1ccc(OCc2cc(F)ccc2F)cc1)c1ccc(-n2cncn2)cc1
- MIC [1]: > 25 µg/mL

SMILES: O=C(/C=C/c1ccc(OCc2ccc(Cl)cc2Cl)cc1)c1ccc(OCc2ccc(Cl)cc2Cl)cc1
- MIC [1]: > 25 µg/mL

SMILES: O=C(/C=C/c1ccc(-n2ccnc2)cc1)c1ccc(Oc2ccc(C(F)(F)F)cc2[N+](=O)[O-])cc1
- MIC [1]: 12.5 µg/mL (≈ 26.1 µM)

SMILES: NNC(=O)c1ccncc1 [ISONIAZID]
- Activity [2]: Non-toxic
- inhibition in vivo at 25 mg/kg [3]: 100%
- MIC [1]: 0.025 µg/mL (≈ 0.182 µM)
- Activity (Vero): Non-toxic
- MST [4]: 30 days
- survival at 25 mg/kg/day (Mus musculus): 100%
- survival at 25 mg/kg/day [5]: 100%

SMILES: O=C(/C=C/c1ccc(-n2ccnc2)cc1)c1ccc(OCc2ccc(Cl)cc2Cl)cc1
- Activity [2]: Non-toxic
- MIC [1]: 1.56 µg/mL (≈ 3.47 µM)
- Activity (Vero): Non-toxic
- Activity [6]: <50%

SMILES: O=C(/C=C/c1ccc(-n2ccnc2)cc1)c1ccc(OCc2cc(Cl)ccc2Cl)cc1
- MIC [1]: 3.12 µg/mL (≈ 6.94 µM)
- inhibition at 24 h, 10 times MIC [7]: 50%

SMILES: O=C(/C=C/c1ccc(OCc2ccc(F)cc2F)cc1)c1ccc(-n2ccnc2)cc1
- Activity [6]: <50%

SMILES: O=C(/C=C/c1ccc(-n2cncn2)cc1)c1ccc(OCc2ccc(Cl)cc2Cl)cc1
- MIC [1]: > 25 µg/mL

SMILES: O=C(/C=C/c1ccccc1)c1ccc(OCc2ccc(Cl)cc2Cl)cc1
- MIC [1]: 12.5 µg/mL (≈ 32.6 µM)

SMILES: O=C(/C=C/c1ccc(-n2ccnc2)cc1)c1ccc(OCc2ccc(F)cc2F)cc1
- Activity [2]: Non-toxic
- MST [8]: 30 days
- survival at 100 mg/kg/day [9]: 100%
- MIC [1]: 1.56 µg/mL (≈ 3.75 µM)
- Activity (Vero): Non-toxic
- Activity [6]: 71%
- inhibition in vivo at 100 mg/kg [10]: 40%
- survival at 100 mg/kg/day [11]: 100%
- MST [12]: 40 days

SMILES: O=C(/C=C/c1ccc(OCc2cc(Cl)ccc2Cl)cc1)c1ccc(-n2cncn2)cc1
- MIC [1]: > 25 µg/mL

SMILES: O=C(/C=C/c1ccc(OCc2ccc(Cl)cc2Cl)cc1)c1ccc(-n2ccnc2)cc1
- Activity [2]: Non-toxic
- MST [8]: 30 days
- survival at 100 mg/kg/day [9]: 83%
- MIC [1]: 3.12 µg/mL (≈ 6.94 µM)
- Activity (Vero): Non-toxic
- Activity [6]: 99%
- inhibition in vivo at 100 mg/kg [10]: 13%
- survival at 100 mg/kg/day [11]: 100%
- MST [12]: 38.5 days

SMILES: O=C(/C=C/c1ccc(-n2cncn2)cc1)c1ccc(Oc2ccc(C(F)(F)F)cc2[N+](=O)[O-])cc1
- MIC [1]: 12.5 µg/mL (≈ 26 µM)

SMILES: O=C(/C=C/c1ccc(OCc2ccc(Cl)cc2Cl)cc1)c1ccc(-n2cncn2)cc1
- MIC [1]: 25 µg/mL (≈ 55.5 µM)

SMILES: O=C(/C=C/c1ccc(OCc2cccc(Cl)c2)cc1)c1ccc(-n2ccnc2)cc1
- MIC [1]: 3.12 µg/mL (≈ 7.52 µM)
- inhibition at 24 h, 10 times MIC [7]: 50%

SMILES: O=C(/C=C/c1ccc(-n2cncn2)cc1)c1ccc(OCc2cc(F)ccc2F)cc1
- MIC [1]: 3.12 µg/mL (≈ 7.47 µM)
- inhibition at 24 h, 10 times MIC [7]: 50%

SMILES: O=C(/C=C/c1ccc(Oc2ccc(C(F)(F)F)cc2[N+](=O)[O-])cc1)c1ccc(-n2ccnc2)cc1
- MIC [1]: 12.5 µg/mL (≈ 26.1 µM)

SMILES: O=C(/C=C/c1ccc(-n2cncn2)cc1)c1ccc(OCc2cc(Cl)ccc2Cl)cc1
- MIC [1]: > 25 µg/mL

SMILES: O=C(/C=C/c1ccc(-n2ccnc2)cc1)c1ccc(-n2ccnc2)cc1
- MIC [1]: > 25 µg/mL

SMILES: O=C(/C=C/c1ccc(-n2cncn2)cc1)c1ccc(OCc2cccc(Cl)c2)cc1
- Activity [2]: Non-toxic
- MIC [1]: 0.78 µg/mL (≈ 1.88 µM)
- Activity (Vero): Non-toxic
- Activity [6]: <50%

SMILES: O=C(/C=C/c1ccc(-n2ccnc2)cc1)c1ccc(OCc2cc(F)ccc2F)cc1
- Activity [2]: Non-toxic
- MIC [1]: 3.12 µg/mL (≈ 7.49 µM)
- Activity (Vero): Non-toxic
- Activity [6]: <50%

SMILES: O=C(/C=C/c1ccc(OCc2cc(Cl)ccc2Cl)cc1)c1ccc(-n2ccnc2)cc1
- MIC [1]: 12.5 µg/mL (≈ 27.8 µM)

SMILES: O=C(/C=C/c1ccc(-n2cncn2)cc1)c1ccc(OCc2ccc(F)cc2F)cc1
- MIC [1]: 12.5 µg/mL (≈ 29.9 µM)

SMILES: O=C(/C=C/c1ccc(-n2cncn2)cc1)c1ccc(-n2cncn2)cc1
- MIC [1]: > 25 µg/mL

SMILES: O=C(/C=C/c1ccc(OCc2ccc(F)cc2F)cc1)c1ccc(-n2cncn2)cc1
- MIC [1]: 12.5 µg/mL (≈ 29.9 µM)
